According to PubChem BioAssay:
Records with an inconclusive call do not appear.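 The calls were made as follows, unless noted: active = viability at or below 27.92% in each of two runs, the all-compound median minus 4 SD; inconclusive = no clear call, values can overlap the other calls; inactive = the rest.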

Columns and labels:
[1] = S. cerevisiae growth inhibition in permissive medium (OD615), pilot counter-assay for S. cerevisiae lifespan shortening project, permissive growth control (AID 705;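 active = growth inhibition above 25% in both replicates, a cutoff set 3 SD above the mean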); settings: OD615, 24 h, at 10 µM, stronger effect = higher value
In short: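 System – S. cerevisiae with engineered DeaD lifespan system · Buffer or medium – SC raffinose/galactose permissive medium · Schedule – cells pre-grown 4 h, then 24 h compound exposure, 30 °C humidified · Technique – culture turbidity as optical density at 615 nm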

[2] = S. cerevisiae growth inhibition in restrictive medium, OD615, pilot screen, restrictive growth control, yeast lifespan reduction project (AID 706;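 active = growth inhibition above a set limit, 3 SD over mean compound inhibition, in both replicates, cut at about 43% in these data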;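 also: modified DeaD lifespan yeast strain shifted to restrictive glucose medium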); settings: OD615, 48 h, at 10 µM, stronger effect = higher value
In short: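 Material: engineered S. cerevisiae DeaD strain / Medium: glucose-based CSMM-D restrictive medium / Compound: single dose of 10 µM compound final, 0.25% DMSO / Timing: 4 h pre-incubation, 48 h exposure at 30 °C / Technique: OD615 absorbance reading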

[3] = doxorubicin toxicity protection in MRP-1 cells – H69AR cells, CellTiter-Glo, duplicate, MRP-1 activator project, pilot screen (AID 807;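 active = viability increase at or above a cutoff of the median across tested compounds plus 3 SD, cut at about 8.5% in these data, passing the limit was not always enough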;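 also: compound pretreatment 18-22 h then 72 h combined with doxorubicin; 0% = doxorubicin alone and 100% = vehicle without doxorubicin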); settings: H69AR viability with doxorubicin, CellTiter-Glo luminescence; at 10 µM; stronger effect = higher value
[4] = viability of HCT116 without oncogenic beta-catenin – human colon tumor cells, pilot screen (AID 823;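 active = cell viability at or below a set limit in both duplicate runs, the limit being the all-compound median minus 4 SD, cut at about 23% in these data, passing the limit was not always enough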;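 also: 0% = wells killed by 20 µM Hyamine and 100% = untreated DMSO cell wells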); settings: HCT116 beta-catenin knockout viability, CellTiter-Glo, 60 h; at 10 µM; stronger effect = lower value
[5] = viability of PTEN-null HCT116 cells – cell-based, HCT116 clonal line, CellTiter-Glo, pilot screen (AID 824); settings: HCT116 PTEN-deleted viability, 60 h, at 10 µM, stronger effect = lower value;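 also: 0% = 20 µM Hyamine control and 100% = vehicle cell control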
[6] = RAM pathway blockade in budding yeast – dse1pr::URA3 reporter, 5-FOA selection, pilot screen (AID 869;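 active = inhibition over a set limit, the all-compound mean plus 3 SD, in both replicate runs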;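 also: 0% = DMSO wells with no growth and 100% = 10 µM 1-NA-PP1 with full growth; RAM network block rescues cells from 5-FOA so hits raise OD615 growth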); settings: S. cerevisiae dse1pr::URA3 5-FOA growth, OD615, 2 d; at 10 µM; stronger effect = higher value; strain carries analog-sensitive mutant Cbk1 kinase
[7] = RAM signaling pathway blockade in yeast – S. cerevisiae, Pdr1DBD-CYC8 efflux-inhibited sensitized strain, primary screen (AID 1298;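 active = RAM network inhibition above 8.4% in each of two replicates, 3 SD over the compound average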;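 also: 0% = DMSO untreated cells without growth and 100% = 10 µM 1-NA-PP1 full growth; higher means more yeast growth rescued from 5-FOA killing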); settings: S. cerevisiae cbk1-as DSE1-URA3 strain, 5-FOA growth OD615, 2 d; at 50 µM; stronger effect = higher value

CCN1CCN(CC(=O)NC2CCCC2)C(=O)C1=O
inactive: growth inhibition [1] 5.56% | growth inhibition [2] -5% | viability increase [3] 0.46% | viability [4] 114% | viability [5] 94.9% | inhibition [6] 1.52% | RAM network inhibition [7] 1.79%

COc1ccc(-c2nnc(SCC(=O)NC(C)C)n2CC2CCCO2)cc1OC (stereo not drawn)
inactive: growth inhibition [1] 1.07% | growth inhibition [2] -3.87% | viability increase [3] 0.35% | viability [4] 103% | viability [5] 98.3% | inhibition [6] 1.69% | RAM network inhibition [7] -0.58%

Cc1ccc2c(c1)C1(C(=O)N2C)N2CC3(C)CN1CC(C)(C2)C3=O (stereo not drawn)
inactive: growth inhibition [1] 6.63% | growth inhibition [2] 0.76% | viability increase [3] -2.2% | viability [4] 99.1% | viability [5] 99% | inhibition [6] 1.27% | RAM network inhibition [7] 0.11%

Cc1c(-n2cc(C(=O)O)c(=O)c3cc(F)c(N4CCCC4)c(F)c32)c(=O)n(-c2ccccc2)n1C
inactive: growth inhibition [1] -5.81% | growth inhibition [2] -11.4% | viability increase [3] -2.19% | viability [4] 98.8% | viability [5] 87.8% | inhibition [6] 2.6% | RAM network inhibition [7] 5.65%

Cc1csc2ncc(C(=O)NCc3ccccn3)c(=O)n12
inactive: growth inhibition [1] -10.9% | growth inhibition [2] 3.67% | viability increase [3] -0.65% | viability [4] 100% | viability [5] 96.7% | inhibition [6] 1.58% | RAM network inhibition [7] 1.6%

C=C(C)Cn1c(COc2ccccc2)nnc1SCC(=O)O
inactive: growth inhibition [1] -9.65% | growth inhibition [2] -7.02% | viability increase [3] -4.09% | viability [4] 89.7% | viability [5] 90.6% | inhibition [6] 0.3% | RAM network inhibition [7] 0.88%

O=C(Nc1nc(-c2cccs2)cs1)c1ccc(S(=O)(=O)N2CCCCC2)cc1
inactive: growth inhibition [1] 0.945% | growth inhibition [2] -2.17% | viability increase [3] -3.02% | viability [4] 71.7% | viability [5] 61.8% | inhibition [6] 1.4% | RAM network inhibition [7] 4.06%

CCOc1ccc(-n2c(SCC(=O)NCc3ccco3)nc3c([nH]c4ccccc43)c2=O)cc1
inactive: growth inhibition [1] -2.76% | growth inhibition [2] -7.4% | viability increase [3] -3.17% | viability [4] 68.5% | viability [5] 64.1% | inhibition [6] 1.14% | RAM network inhibition [7] 7.07%

C=CCn1c(SCCC#N)nnc1-c1ccncc1
inactive: growth inhibition [1] -5.01% | growth inhibition [2] -18.7% | viability increase [3] -3.07% | viability [4] 100% | viability [5] 93.4% | inhibition [6] 1.88% | RAM network inhibition [7] -0.94%

CC(=O)Nc1ccc(S(=O)(=O)Nc2nc(C)cc(-n3nc(C)cc3C)n2)cc1
inactive: growth inhibition [1] -8.39% | growth inhibition [2] -6.55% | viability increase [3] -1.84% | viability [4] 102% | viability [5] 102% | inhibition [6] 1.25% | RAM network inhibition [7] 2.89%

O=C1CC(Nc2ccc(N3CCOCC3)cc2)C(=O)N1c1ccccc1F (stereo not drawn)
inactive: growth inhibition [1] 1.41% | growth inhibition [2] -5.97% | viability increase [3] -2.99% | viability [4] 110% | viability [5] 105% | inhibition [6] 1.53% | RAM network inhibition [7] 5.38%

CCC(=O)Nc1nc2ccccc2n1CCN1CCOCC1
inactive: growth inhibition [1] -9.48% | growth inhibition [2] -0.375% | viability increase [3] -2.15% | viability [4] 98.6% | viability [5] 99.3% | inhibition [6] -0.285% | RAM network inhibition [7] 5.41%

COc1cc(NC(=O)C2CCCC2)c(OC)cc1Cl
inactive: growth inhibition [1] -8.4% | growth inhibition [2] -12% | viability increase [3] -3.09% | viability [4] 81.9% | viability [5] 78.4% | inhibition [6] 1.02% | RAM network inhibition [7] -0.72%

O=C(O)Cc1ccc(NC(=O)C2CCCCC2C(=O)O)cc1 (stereo not drawn)
inactive: growth inhibition [1] -15% | growth inhibition [2] -6.54% | viability increase [3] 0.06% | viability [4] 95.5% | viability [5] 103% | inhibition [6] 0.385% | RAM network inhibition [7] 2.44%

CCOc1ccc(C(=O)Nn2cnnc2)cc1
inactive: growth inhibition [1] -3.16% | growth inhibition [2] -5.59% | viability increase [3] 0.25% | viability [4] 104% | viability [5] 103% | inhibition [6] 0.895% | RAM network inhibition [7] 1.85%

O=C(CCCSc1nc2sc3c(c2c(=O)[nH]1)CCC3)NCCCO
inactive: growth inhibition [1] -8.91% | growth inhibition [2] 6.12% | viability increase [3] 0.57% | viability [4] 102% | viability [5] 99.8% | inhibition [6] 0.14% | RAM network inhibition [7] 1.44%

CCOC(=O)C(CCOc1cccc(CC)c1)C(=O)OCC
inactive: growth inhibition [1] 4.28% | growth inhibition [2] -17.2% | viability increase [3] -2.61% | viability [4] 89.5% | viability [5] 87% | inhibition [6] -0.12% | RAM network inhibition [7] 2.13%

O=C1CCC(C(=O)N(c2ccccc2)C2(C(=O)NC3CCCCC3)CCCCC2)N1 (stereo not drawn)
inactive: growth inhibition [1] 1.54% | growth inhibition [2] 2.4% | viability increase [3] -0.07% | viability [4] 94.3% | viability [5] 97.2% | inhibition [6] 0.505% | RAM network inhibition [7] 1.6%

CC(=O)c1cccc(NC(=O)Cn2cc3c(n2)CCCC3)c1
inactive: growth inhibition [1] -3.74% | growth inhibition [2] -0.095% | viability increase [3] -3.04% | viability [4] 97.5% | viability [5] 96.7% | inhibition [6] 0.1% | RAM network inhibition [7] 2.14%

N#CC1=C(O)CCCn2c1nc1ccccc1c2=O
inactive: growth inhibition [1] -3.3% | growth inhibition [2] -18% | viability increase [3] -0.39% | viability [4] 97% | viability [5] 97% | inhibition [6] 2.41% | RAM network inhibition [7] 0.01%

Cc1cccc(-c2nc(CS(=O)CC(=O)N3CCCCC3)c(C)o2)c1 (stereo not drawn)
inactive: growth inhibition [1] -8.38% | growth inhibition [2] -15.3% | viability increase [3] -0.7% | viability [4] 101% | viability [5] 92.3% | inhibition [6] 0.205% | RAM network inhibition [7] 3.41%

CCOC(=O)c1sc2nc3n(c(=O)c2c1C)CCCCC3
inactive: growth inhibition [1] -4.76% | growth inhibition [2] 5.75% | viability increase [3] 6.25% | viability [4] 87.5% | viability [5] 103% | inhibition [6] 0.475% | RAM network inhibition [7] 4.46%

Cn1cc(CC(=O)NCCCN2CCCC2=O)c2ccccc21
inactive: growth inhibition [1] -3.36% | growth inhibition [2] -11.5% | viability increase [3] -1.83% | viability [4] 99.3% | viability [5] 87.3% | inhibition [6] 0.77% | RAM network inhibition [7] -0.89%

CC1Cc2ccccc2N1C1=NS(=O)(=O)c2ccccc21 (stereo not drawn)
inactive: growth inhibition [1] -3.44% | growth inhibition [2] -25.5% | viability increase [3] -1.97% | viability [4] 91.7% | viability [5] 96.5% | inhibition [6] 2.68% | RAM network inhibition [7] 7%
